Data set [1] relates to DSS-induced experimental colitis. Put plainly: DSS-induced experimental colitis model in mice. In kind it is in vivo. The conditions noted are these: DB07565 rectally daily. In short, it runs like this: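 Male C57BL/6 J mice, 7–8 weeks, randomised by weight into groups of six. Colitis induced with 3 % (w/v) DSS in drinking water for 7 days. Test compound dissolved in DMSO, diluted in PBS to 50 or 100 μM, given rectally at 100 µl/mouse daily. Oral 5-ASA 50 mg/kg daily as reference. Colons fixed in 4 % PFA and paraffin-embedded. 5 μm sections stained with H&E; immunofluorescence for Claudin-1, Occludin and ZO-1 at 4 ℃ overnight, 1 h secondary, DAPI 10 min.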

In a further data set the target is T1, human P2Y14 receptor (Homo sapiens, UniProt Q15391).
T1 sequence (Q15391 1-338): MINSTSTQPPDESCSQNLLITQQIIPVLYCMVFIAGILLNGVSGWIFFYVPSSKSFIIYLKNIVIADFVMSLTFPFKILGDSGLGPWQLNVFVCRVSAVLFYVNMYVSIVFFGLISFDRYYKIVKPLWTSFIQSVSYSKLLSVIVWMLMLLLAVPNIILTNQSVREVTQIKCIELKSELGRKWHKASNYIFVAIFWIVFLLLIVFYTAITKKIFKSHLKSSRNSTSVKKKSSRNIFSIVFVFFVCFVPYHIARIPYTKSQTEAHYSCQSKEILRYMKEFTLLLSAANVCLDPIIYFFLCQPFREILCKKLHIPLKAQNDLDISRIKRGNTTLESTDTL
The data set is described as follows: In vitro P2Y14R antagonistic activity. In kind it is cell-based. In short, it runs like this:
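hP2Y14-HEK293 cells (HEK293 stably expressing human P2Y14R) grown in DMEM with 10 % FBS and 1 % penicillin/streptomycin. Seeded at 10,000 cells/well in 384-well plates and preincubated 30 min at 37 °C with test compound or DMSO. Stimulated with UDPG; intracellular cAMP measured by cAMP-Glo luminescence on a plate reader. N = 3.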

For data set [2] the following is noted: within 60 min; cited from earlier work.
The next data set relates to HT-29 cells. The data set is described as follows: Cell viability assay. In kind it is cell-based. The note with it: 100 μM, 24 h, CCK-8, N = 5. A digest of the protocol:
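HT-29 cells cultured in DMEM with 10 % FBS and 1 % penicillin/streptomycin at 37 °C, 5 % CO2. Seeded at 10,000 cells/well in 96-well plates and exposed to test compound or DMSO for 24 h at 37 °C. Viability read with CCK-8 per kit instructions; N = 5.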

Molecules are shown by their SMILES. pIC50: −log10 of the molar value.

With `O=C(O)CCC(=O)OC[C@@H](NC(=O)C(Cl)Cl)[C@H](O)c1ccc([N+](=O)[O-])cc1` [DB07565, Chloramphenicol succinate], in data set [1] (C57BL/6 J mice, 3 % DSS 7 days), the “histopathological analysis of colon (H&E)” value was “mitigated DSS-induced tissue damage and inflammatory cell infiltration in the colon”. The “gut barrier function, immunofluorescence of tight junction proteins (Claudin-1, Occludin, ZO-1)” value in data set [1] (colon tissue of DSS-treated mice) was “markedly enhanced gut barrier function”. At human P2Y14 receptor, this molecule gave a pIC50 of 8.80. Besides, in data set [2], the “degradation in intestinal fluid” value was “less than 10%”. In addition, the “cytotoxicity (cell viability)” value in the data set on HT-29 cells is “low cytotoxicity”.

The values above are taken from paper PMC13154657 (Journal of Advanced Research, 2025).
